Active and inactive are the calls of the source. The calls are words filed in the database; no cut-off is given here.

This note sets out measurements from ChEMBL document CHEMBL4428035, “Urea derivates of ursolic, oleanolic and maslinic acid induce apoptosis and are selective cytotoxic for several human tumor cell lines” (Eur J Med Chem, 2016).

The test system of data set [1] is A2780. Kind of data set: Cell cycle arrest in human A2780 cells assessed as decrease in S phase at 10 uM after 48 hrs by FACS analysis. The data set is classed as functional, cell-based. In outline:
(§1)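 Living A2780 cells treated with 10 µM test agent for 24 h and 48 h, then examined for cell-cycle distribution by FACS. Phase populations (Sub-G1, G1/G0, S, G2/M) were quantified by model fitting and expressed as arithmetic means of the population distribution (%).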
In general terms: In flow cytometry, cells or beads pass a laser one at a time.

Data set [2] has as its system A2780. In words: Cytotoxicity against human A2780 cells assessed as reduction in cell proliferation after 96 hrs by sulforhodamine B assay. The data set is classed as functional, cell-based. The conditions noted are these: A2780, 96 h. On the technique in general: The SRB assay estimates cell density from bound dye.
Data set [3] has as its system A549. In words: Cytotoxicity against human A549 cells assessed as reduction in cell proliferation after 96 hrs by sulforhodamine B assay. The data set is classed as functional, cell-based. The conditions noted are these: A549, 96 h.
Data set [4] concerns A2780. In words: Cell cycle arrest in human A2780 cells assessed as decrease in G2/M phase at 10 uM after 24 hrs by FACS analysis. The data set is classed as functional, cell-based. The method, boiled down: as §1
Data set [5] concerns A2780. In words: Induction of apoptosis in human A2780 cells assessed as necrotic cells at 10 uM after 24 hrs by Annexin V/propidium iodide staining based flow cytometry relative to control. It counts as functional. In outline:
(§2)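 Annexin V/propidium iodide staining of A2780 cells exposed to 10 µM compound for 24 h and 48 h, read by flow cytometry. Viable, apoptotic, necrotic and secondary-necrotic fractions were reported as relative changes versus untreated control (%).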

In data set [6] the test system is A2780. In words: Induction of apoptosis in human A2780 cells assessed as viable cells at 10 uM after 24 hrs by Annexin V/propidium iodide staining based flow cytometry relative to control. It counts as functional. The conditions noted are these: A2780, 24 h, read-out: Activity. In outline:
as §2

The subject of data set [7] is A2780. In words: Cell cycle arrest in human A2780 cells assessed as decrease in G1/G0 phase at 10 uM after 48 hrs by FACS analysis. The data set is classed as functional, cell-based. The method, boiled down:
as §1

The subject of data set [8] is NIH3T3. Kind of data set: Cytotoxicity against mouse NIH/3T3 cells assessed as reduction in cell proliferation after 96 hrs by sulforhodamine B assay. The conditions noted are these: NIH3T3, 96 h. It counts as ADME, cell-based.
The test system of data set [9] is A2780. Kind of data set: Cell cycle arrest in human A2780 cells assessed as increase in subG1 phase at 10 uM after 48 hrs by FACS analysis. It counts as functional, cell-based. In outline:
as §1

In data set [10] the test system is 518A2. Kind of data set: Cytotoxicity against human 518A2 cells assessed as reduction in cell proliferation after 96 hrs by sulforhodamine B assay. To be noted: 518A2, 96 h. The data set is classed as functional, cell-based.
Data set [11] concerns A2780. Kind of data set: Induction of apoptosis in human A2780 cells assessed as apoptotic cells at 10 uM after 24 hrs by Annexin V/propidium iodide staining based flow cytometry relative to control. It counts as functional. In outline: as §2
The subject of data set [12] is MCF7. In words: Cytotoxicity against human MCF7 cells assessed as reduction in cell proliferation after 96 hrs by sulforhodamine B assay. It counts as functional, cell-based. The conditions noted are these: MCF7, 96 h.
For data set [13], the system named is A2780. In words: Induction of apoptosis in human A2780 cells assessed as secondary necrotic cells at 10 uM after 24 hrs by Annexin V/propidium iodide staining based flow cytometry relative to control. The data set is classed as functional. In outline:
as §2

The test system of data set [14] is HT-29. Kind of data set: Cytotoxicity against human HT-29 cells assessed as reduction in cell proliferation after 96 hrs by sulforhodamine B assay. It counts as functional, cell-based. The conditions noted are these: HT-29, 96 h.
Data set [15] deals with A2780. In words: Cell cycle arrest in human A2780 cells assessed as decrease in G1/G0 phase at 10 uM after 24 hrs by FACS analysis. It counts as functional, cell-based. In outline:
as §1

Data set [16] relates to A2780. In words: Cell cycle arrest in human A2780 cells assessed as increase in S phase at 10 uM after 24 hrs by FACS analysis. It counts as functional, cell-based. The method, boiled down:
as §1

Data set [17] relates to SW-1736. In words: Cytotoxicity against human SW1736 cells assessed as reduction in cell proliferation after 96 hrs by sulforhodamine B assay. The conditions noted are these: SW-1736, 96 h. It counts as functional, cell-based.
Data set [18] concerns FaDu. Kind of data set: Cytotoxicity against human FADU cells assessed as reduction in cell proliferation after 96 hrs by sulforhodamine B assay. It counts as functional, cell-based.
A short description of data set [19]: Selectivity index, ratio of EC50 for mouse NIH/3T3 cells to EC50 for human A2780 cells. The conditions noted are these: NIH/3T3 cells versus A2780 cells.
The subject of data set [20] is A2780. Kind of data set: Induction of apoptosis in human A2780 cells assessed as viable cells at 10 uM after 48 hrs by Annexin V/propidium iodide staining based flow cytometry relative to control. It counts as functional. To be noted: A2780, 48 h, read-out: Activity. In outline: as §2
Data set [21] relates to A2780. In words: Induction of apoptosis in human A2780 cells assessed as apoptotic cells at 10 uM after 48 hrs by Annexin V/propidium iodide staining based flow cytometry relative to control. The data set is classed as functional. The method, boiled down:
as §2

Data set [22] relates to A2780. Kind of data set: Induction of apoptosis in human A2780 cells assessed as secondary necrotic cells at 10 uM after 48 hrs by Annexin V/propidium iodide staining based flow cytometry relative to control. It counts as functional. In outline: as §2
Data set [23] concerns A2780. In words: Induction of apoptosis in human A2780 cells assessed as necrotic cells at 10 uM after 48 hrs by Annexin V/propidium iodide staining based flow cytometry relative to control. It counts as functional. In outline: as §2

As for `CC(=O)O[C@H]1C[C@]2(C)[C@H]3CC=C4[C@@H]5CC(C)(C)CC[C@]5(NC(=O)Oc5ccccc5)CC[C@@]4(C)[C@]3(C)CC[C@H]2C(C)(C)[C@H]1OC(C)=O`, the result in [1], in [4], in data set [7], in data set [9], in [15] and in [16] was Active. Moreover, the EC50 was found to be 2.4 µM in data set [2]; 8.5 µM in data set [3]; 15.4 µM in data set [8]; 4.4 µM in data set [10]; 5.8 µM in data set [12]; 8.5 µM in data set [14]. Further, the EC50 in data set [17] stood at 7.3 µM. Besides, the values for the Activity in data set [5], in data set [11] and in [13] were -1%, 2% and 3%, respectively. The change in viable cells vs control (%) at 10 µM in data set [6] is -4%.
`CC(=O)O[C@@H]1C[C@]2(C)[C@H]3CC=C4[C@@H]5CC(C)(C)CC[C@]5(C(=O)NCc5ccccc5)CC[C@@]4(C)[C@]3(C)CC[C@H]2C(C)(C)[C@H]1OC(C)=O`: the EC50 in data set [2] was 0.5 µM; in [3], 2.5 µM; in [18] it was 3.1 µM; in data set [8], 33.8 µM; in data set [10] it was 1.5 µM; in data set [12] it was 7.7 µM. Moreover, the EC50 in data set [14] worked out at 4.7 µM. Moreover, in [19], the selectivity ratio came to 70.
Take `CC(=O)O[C@H]1C[C@]2(C)[C@H]3CC=C4[C@@H]5CC(C)(C)CC[C@]5(C(=O)NCc5ccccc5)CC[C@@]4(C)[C@]3(C)CC[C@H]2C(C)(C)[C@H]1OC(C)=O`: the outcome in data set [1], in data set [4], in [7], in data set [9], in data set [15] and in [16] was Active. In addition, the EC50 stood at 0.5 µM in [2]; 5.6 µM in data set [3]; 2 µM in [18]; 9.4 µM in data set [8]; 0.9 µM in data set [10]; 3.5 µM in data set [12]. Also, the EC50 in [14] came out at 3.7 µM; in data set [17] it was 3.4 µM. Also, the viability at 10 µM in data set [20] was -79%. Also, the Activity in [21] is given as 55%; in data set [5], -1%; in data set [11], 5%; in [13], 6%; in data set [22], 23%; in data set [23], 1%. Besides, in data set [6], the change in viable cells vs control (%) at 10 µM is -11%.
Take `CC(=O)O[C@@H]1[C@H](OC(C)=O)C[C@]2(C)[C@H]3CC=C4[C@@H]5CC(C)(C)CC[C@]5(C(=O)NCc5ccccc5)CC[C@@]4(C)[C@]3(C)CC[C@H]2C1(C)C`: the outcome in data set [1], in data set [4], in [7], in [9], in [15] and in [16] was Active. For the same compound, the EC50 in data set [2] came out at 1.9 µM; in data set [3] it was 15.6 µM; in data set [18] it was 5.5 µM; in data set [8] it was 11.4 µM; in data set [10] it was 5.7 µM; in data set [12] it was 7.8 µM. In addition, the EC50 is 7.7 µM in data set [14] and 20.7 µM in data set [17]. The viability at 10 µM in [20] was -65%. The Activity in data set [21] is recorded as 45%; in data set [5] it was 1%; in data set [11], 5%; in [13], 10%; in data set [22] it was 20%; in data set [23], -1%. Besides, the change in viable cells vs control (%) at 10 µM in [6] is -16%.

As usually defined, the EC50 is the concentration that produces a half-maximal response.
